Test results from ChEMBL document CHEMBL4680189, “Immunosuppressive properties of amino acid and peptide derivatives of mycophenolic acid” (Eur J Med Chem, 2020).
Active and inactive are the calls of the source. The calls are words filed in the database; no cut-off is given here. Where a SMILES comes first, the peptide text is derived from it. [ ]: non-standard residue; d: D form. The star is where a group is joined. Mycophenolyl = COc1c(C)c2c(c(O)c1C/C=C(\C)CCC(=O)*)C(=O)OC2; Arg(NO2) = N=C(NCCC[C@H](N)C(=O)O)N[N+](=O)[O-]; βAla = NCCC(=O)O

Assays:
[1] = Selectivity index, ratio of IC50 for cytotoxicity against human PBMC by MTT assay to EC50 for antiproliferative activity against human PBMC by VPD450 staining based flow cytometry
Outline: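 Ratio of the MTT cytotoxicity IC50 (72 h, stimulated PBMC) to the VPD450 antiproliferative EC50 (72 h, stimulated PBMC), both from fitted concentration-response curves.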

[2] = Immunosuppression-mediated cytotoxicity against anti-CD3/anti-CD28-stimulated human PBMC cells assessed as reduction in cell viability incubated for 72 hrs by MTT assay; format: cell-based
Outline: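 PBMC from buffy coats of healthy donors, isolated on a Ficoll gradient with erythrocyte lysis. Plated at 50×10^3 cells/well with anti-CD3/anti-CD28, serial compound dilutions, in triplicate. Incubated 72 h, 37 °C, 5% CO2. MTT added for 3 h, formazan dissolved in acidified isopropanol (0.4 N HCl), A570 read. Three donors averaged; IC50 from curve fit.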

[3] = tested on: Jurkat; assay: Immunosuppression-mediated cytotoxicity against human Jurkat T cells assessed as reduction in cell viability incubated for 48 hrs by MTT assay; format: cell-based
Outline: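 Jurkat cells in RPMI-1640 with 10% FBS and P/S, 50×10^3 cells/well, exposed in triplicate to serial dilutions from 1 mg/mL (DMSO/medium) for 48 h at 37 °C, 5% CO2. MTT (5 mg/ml) then added for 3 h. Formazan dissolved in 0.4 N HCl–isopropanol, absorbance read at 570 nm. IC50 from curve fitting; viability at 1 mg/mL used where IC50 could not be reached.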

[4] = Immunosuppression-mediated antiproliferative activity against anti-CD3/anti-CD28-stimulated human PBMC cells assessed as inhibition of cell growth incubated for 72 hrs by VPD450 staining based flow cytometry; format: functional
Outline: (§1)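 Cells stained with VPD450 (2 μL of 1 mM dye per 10-30×10^6 cells in 1 mL PBS, 15 min, 37 °C), washed. PBMC: 50×10^3 cells/well with anti-CD3/anti-CD28, serial compound dilutions, 72 h. Jurkat: 50×10^3 cells/well, 48 h. 37 °C, 5% CO2, triplicate. Dye dilution by flow cytometry; EC50 from curve fit.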

[5] = Selectivity index, ratio of IC50 for cytotoxicity against human Jurkat T cells by MTT assay to EC50 for antiproliferative activity against human Jurkat T cells by VPD450 staining based flow cytometry
Outline: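 Jurkat IC50 from the 48 h MTT assay (50×10^3 cells/well, triplicate) divided by Jurkat EC50. […] Cells treated 48 h with serial dilutions, then dye dilution read by flow cytometry and fitted.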

[6] = tested on: PBMC; assay: Immunosuppression-mediated antiproliferative activity against anti-CD3/anti-CD28-stimulated human PBMC cells assessed as inhibition of cell growth incubated for 72 hrs in presence of GMP by VPD450 staining based flow cytometry; format: functional
Outline: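 VPD450-stained PBMC, 50×10^3 cells/well, anti-CD3/anti-CD28 stimulation, serial compound dilutions plus GMP at 50 μM in the well. Incubated 72 h at 37 °C, 5% CO2, in triplicate. Proliferation read by flow cytometry as dye dilution and expressed relative to controls.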

[7] = tested on: Jurkat; assay: Immunosuppression-mediated antiproliferative activity against human Jurkat T cells assessed as inhibition of cell growth incubated for 48 hrs by VPD450 staining based flow cytometry; format: functional; outline: as §1
[8] = tested on: Jurkat; assay: Immunosuppression-mediated cytotoxicity against human Jurkat T cells assessed as reduction in cell viability at 1 mg/ml incubated for 48 hrs by MTT assay relative to control; format: cell-based
Outline: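 Jurkat cells (RPMI-1640, 10% FBS) plated at 50×10^3 cells/well and exposed to 1 mg/mL compound (1 mg in 20 μL DMSO, made up to 1 mL with medium). 48 h at 37 °C, 5% CO2, in triplicate. MTT (5 mg/mL stock) for 3 h, acidified isopropanol, A570. Viability calculated at that concentration.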

Compound | Ratio IC50/EC50 [1] | IC50 [2] [µM] | IC50 [3] [µM] | EC50 [4] [µM] | Ratio IC50/EC50 [5] | Activity [6] | EC50 [7] [µM] | Activity [8] [%]
COC(=O)[C@H](CCCNC(=N)N[N+](=O)[O-])NC(=O)CC/C(C)=C/Cc1c(O)c2c(c(C)c1OC)COC2=O | 0.2 | 14 | 347 | 77 | 16 | inactive | 22.3 | –
COC(=O)[C@H](CCCNC(=N)N[N+](=O)[O-])NC(=O)[C@@H]1CCCN1C(=O)[C@H](CCCCNC(=O)CCN)NC(=O)[C@@H](NC(=O)CC/C(C)=C/Cc1c(O)c2c(c(C)c1OC)COC2=O)[C@@H](C)O (Mycophenolyl-TK(βAla)P[Arg(NO2)]-OMe) | 2.5 | 526 | 1020 | 211 | 1.1 | inactive | 941 | –
COC(=O)[C@H](CCCNC(=N)N[N+](=O)[O-])NC(=O)[C@@H]1CCCN1C(=O)[C@H](CCCCNC(=O)CN)NC(=O)[C@@H](NC(=O)CC/C(C)=C/Cc1c(O)c2c(c(C)c1OC)COC2=O)[C@@H](C)O (Mycophenolyl-TK(Gly)P[Arg(NO2)]-OMe) | 1.1 | 628 | – | 590 | – | – | 1030 | 53.4
COC(=O)[C@H](NC(=O)CC/C(C)=C/Cc1c(O)c2c(c(C)c1OC)COC2=O)[C@H](C)O | 7.3 | 69 | 115 | 9 | 8.3 | inactive | 14 | –
COC(=O)[C@@H](CCCNC(=N)N[N+](=O)[O-])NC(=O)CC/C(C)=C/Cc1c(O)c2c(c(C)c1OC)COC2=O | 0.7 | 71 | 572 | 95.6 | 8.2 | inactive | 69 | –
CC[C@H](C)[C@H](NC(=O)CC/C(C)=C/Cc1c(O)c2c(c(C)c1OC)COC2=O)C(=O)O | 2.3 | 20.9 | 73.7 | 9 | 33 | inactive | 2.3 | –
COC(=O)[C@@H](NC(=O)[C@H](CCCCNC(=O)[C@@H](N)C(C)C)NC(=O)[C@@H]1CCCN1C(=O)[C@H](CCCNC(=N)N[N+](=O)[O-])NC(=O)CC/C(C)=C/Cc1c(O)c2c(c(C)c1OC)COC2=O)[C@@H](C)O (Mycophenolyl-[Arg(NO2)]PK(Val)T-OMe) | 4.3 | 548 | – | 129 | – | inactive | 556 | 63.35
COc1c(C)c2c(c(O)c1C/C=C(\C)CCC(=O)O)C(=O)OC2 [MYCOPHENOLIC ACID] | 4.6 | 0.14 | 60.6 | 0.0301 | 228 | – | 0.3 | –
COC(=O)C(NC(=O)CC/C(C)=C/Cc1c(O)c2c(c(C)c1OC)COC2=O)C(=O)OC | 0.3 | 3.5 | 101 | 11 | 1.6 | inactive | 65 | –
COC(=O)[C@H](CCCNC(=N)N[N+](=O)[O-])NC(=O)[C@@H]1CCCN1C(=O)[C@H](CCCCNC(=O)[C@@H](N)CC(C)C)NC(=O)[C@@H](NC(=O)CC/C(C)=C/Cc1c(O)c2c(c(C)c1OC)COC2=O)[C@@H](C)O (Mycophenolyl-TK(Leu)P[Arg(NO2)]-OMe) | 1.2 | 687 | – | 551 | – | – | 801 | 67.04
COc1c(C)c2c(c(O)c1C/C=C(\C)CCC(=O)N[C@H](C(=O)O)[C@@H](C)O)C(=O)OC2 | 0.7 | 82 | 43 | 119 | 0.5 | inactive | 83 | –
COC(=O)C[C@H](NC(=O)CC/C(C)=C/Cc1c(O)c2c(c(C)c1OC)COC2=O)C(=O)OC | 2.2 | 18 | 20 | 8 | 1.2 | inactive | 16.7 | –
COc1c(C)c2c(c(O)c1C/C=C(\C)CCC(=O)N[C@@H](CCCNC(=N)N[N+](=O)[O-])C(=O)O)C(=O)OC2 | 2.2 | 283 | – | 132 | – | inactive | 1190 | 59.12
CC[C@H](C)[C@H](N)C(=O)NCCCC[C@H](NC(=O)[C@@H](NC(=O)CC/C(C)=C/Cc1c(O)c2c(c(C)c1OC)COC2=O)[C@@H](C)O)C(=O)N1CCC[C@H]1C(=O)N[C@@H](CCCNC(=N)N[N+](=O)[O-])C(=O)OC (Mycophenolyl-TK(Ile)P[Arg(NO2)]-OMe) | 1.3 | 461 | 809 | 357 | 0.9 | – | 924 | –
COC(=O)[C@@H](NC(=O)[C@H](CCCCNC(=O)[C@H](C)N)NC(=O)[C@@H]1CCCN1C(=O)[C@H](CCCNC(=N)N[N+](=O)[O-])NC(=O)CC/C(C)=C/Cc1c(O)c2c(c(C)c1OC)COC2=O)[C@@H](C)O (Mycophenolyl-[Arg(NO2)]PK(Ala)T-OMe) | 4.5 | 750 | – | 168 | – | inactive | 839 | 53.9
COc1c(C)c2c(c(O)c1C/C=C(\C)CCC(=O)N[C@H](CCCNC(=N)N[N+](=O)[O-])C(=O)O)C(=O)OC2 | 0.7 | 422 | – | 588 | – | inactive | 1040 | 75.14
COc1c(C)c2c(c(O)c1C/C=C(\C)CCC(=O)N[C@@H](C(=O)O)[C@H](C)O)C(=O)OC2 | 1 | 118 | 229 | 122 | 11 | inactive | 21.4 | –
COc1c(C)c2c(c(O)c1C/C=C(\C)CCC(=O)N[C@@H](CC(=O)O)C(=O)O)C(=O)OC2 | 0.2 | 50 | 540 | 211 | 1.4 | inactive | 396 | –
